Measured values published in ChEMBL document CHEMBL1687729, “Intracellular activity of antibiotics in a model of human THP-1 macrophages infected by a Staphylococcus aureus small-colony variant strain isolated from a cystic fibrosis patient: pharmacodynamic evaluation and comparison with isogenic normal-phenotype and revertant strains” (Antimicrob Agents Chemother, 2009).
Converted amounts (≈) assume the structure as drawn. The source made the active and inactive calls. The calls are words filed in the database; no cut-off is given here.

What was measured:
Staphylococcus aureus [1] = experiment: Antibacterial activity against Staphylococcus aureus SCV isolated from cystic fibrosis patient at pH 7.4 after 48 hrs by broth microdilution method in absence of thymidine; format: functional
Procedure, shortened: (§1)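 MIC by CLSI broth microdilution in cation-adjusted MH II broth. For oritavancin, 0.002% polysorbate-80 was added and non-tissue-culture-treated plates were used to limit binding to plastic. Plates were read at 24 h for normal and revertant strains and at 48 h for the SCV. Where stated, the SCV was tested with 100 mg/liter thymidine. Growth was aerobic.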

Staphylococcus aureus [2] = experiment: Antibacterial activity against Staphylococcus aureus SCV isolated from cystic fibrosis patient at pH 7.4 after 48 hrs by broth microdilution method in presence of thymidine; format: functional; procedure, shortened: as §1
Staphylococcus aureus [3] = experiment: Antibacterial activity against revertant Staphylococcus aureus at pH 7.4 after 24 hrs by broth microdilution method
Staphylococcus aureus [4] = experiment: Antibacterial activity against normal phenotype Staphylococcus aureus at pH 7.4 after 24 hrs by broth microdilution method
[5] = (§2) Cmax in human plasma; format: ADME, organism-based; settings: plasma
[6] = (§3) Fraction unbound in human plasma
Staphylococcus aureus [7] = experiment: Antibacterial activity against Staphylococcus aureus SCV isolated from cystic fibrosis patient infected in human THP-1 cells assessed as log reduction of intracellular CFU level after 24 hrs in presence of thymidine; format: functional, organism-based
Procedure, shortened: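 SCV-infected THP-1 macrophages are exposed 24 h after phagocytosis to antibiotic, with 100 mg/liter thymidine added to the culture medium together with the drug. Read-out is change in log CFU per mg cell protein from the initial inoculum. Data are means ± SD, n = 3; significance by ANOVA with Tukey's test.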

Staphylococcus aureus [8] = experiment: Antibacterial activity against Staphylococcus aureus SCV isolated from cystic fibrosis patient in cation-adjusted MH 2 broth at pH 5.5 after 48 hrs by broth microdilution method; format: functional
Procedure, shortened: (§4)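 MIC by CLSI broth microdilution in cation-adjusted MH II broth adjusted to pH 5.5. Readings were taken at 48 h for the SCV and at 24 h for the normal-phenotype strain.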

Staphylococcus aureus [9] = experiment: Antibacterial activity against normal phenotype Staphylococcus aureus in cation-adjusted MH 2 broth at pH 5.5 after 24 hrs by broth microdilution method; format: functional; procedure, shortened: as §4
Staphylococcus aureus [10] = experiment: Antibacterial activity against Staphylococcus aureus SCV isolated from cystic fibrosis patient in cation-adjusted MH 2 broth assessed as log reduction of extracellular CFU after 5 hrs; format: functional
Procedure, shortened: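 Broth exposure to total drug levels mimicking human serum Cmax, same concentrations as the intracellular assay, for 5 or 24 h. Medium is CA-MH broth, with 0.002% polysorbate-80 when oritavancin is tested. Samples are plated on brain heart infusion agar and incubated 48 h before SCV colonies are counted. Read-out is Δlog CFU/ml from the initial inoculum.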

Staphylococcus aureus [11] = experiment: Antibacterial activity against revertant Staphylococcus aureus infected in human THP-1 cells assessed as log reduction of extracellular CFU level after 24 hrs; format: functional, organism-based
Staphylococcus aureus [12] = experiment: Antibacterial activity against normal phenotype Staphylococcus aureus in infected in human THP-1 cells assessed as log reduction of extracellular CFU level after 24 hrs; format: functional, organism-based
Staphylococcus aureus [13] = experiment: Antibacterial activity against Staphylococcus aureus SCV isolated from cystic fibrosis patient infected in human THP-1 cells assessed as log reduction of intracellular CFU after 5 hrs; format: functional
Procedure, shortened: (§5)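 THP-1 macrophages are infected with the SCV strain, then extracellular bacteria are eliminated after phagocytosis. Drug is added at total concentrations mimicking human serum Cmax for 5, 24 or 72 h. Lysates are plated on brain heart infusion agar and counted after 48 h. Read-out is Δlog CFU/mg cell protein from the postphagocytosis inoculum; no drug-free control is run at 72 h.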

Staphylococcus aureus [14] = experiment: Antibacterial activity against Staphylococcus aureus SCV isolated from cystic fibrosis patient infected in human THP-1 cells assessed as log reduction of intracellular CFU after 72 hrs; format: functional; procedure, shortened: as §5
Staphylococcus aureus [15] = experiment: Antibacterial activity against Staphylococcus aureus SCV isolated from cystic fibrosis patient infected in human THP-1 cells assessed as log reduction of intracellular CFU after 24 hrs; format: functional
Plasma [16] = experiment: as §2; format: ADME, organism-based; settings: in vivo
Plasma [17] = experiment: as §3

Molecule | MIC (Staphylococcus aureus [1]) [µg/mL] | MIC (Staphylococcus aureus [2]) [µg/mL] | MIC (Staphylococcus aureus [3]) [µg/mL] | MIC (Staphylococcus aureus [4]) [µg/mL] | Cmax [5] [ng/mL] | fraction unbound [6] | Activity (Staphylococcus aureus [7]) | MIC (Staphylococcus aureus [8]) [µg/mL] | MIC (Staphylococcus aureus [9]) [µg/mL] | log10cfu (Staphylococcus aureus [10]) | Activity (Staphylococcus aureus [11]) | Activity (Staphylococcus aureus [12]) | log10cfu (Staphylococcus aureus [13]) | log10cfu (Staphylococcus aureus [14]) | log10cfu (Staphylococcus aureus [15]) | Cmax (Plasma [16]) [µg/mL] | Fu (Plasma [17]) [%]
CCCCCCCCCC(=O)N[C@@H](Cc1c[nH]c2ccccc12)C(=O)N[C@H](CC(N)=O)C(=O)N[C@@H](CC(=O)O)C(=O)N[C@@H]1C(=O)NCC(=O)N[C@@H](CCCN)C(=O)N[C@@H](CC(=O)O)C(=O)N[C@H](C)C(=O)N[C@@H](CC(=O)O)C(=O)NCC(=O)N[C@H](CO)C(=O)N[C@@H]([C@H](C)CC(=O)O)C(=O)N[C@@H](CC(=O)c2ccccc2N)C(=O)O[C@@H]1C | 0.125 (≈ 0.0771 µM) | 0.25 | 0.25 (≈ 0.154 µM) | 0.125 (≈ 0.0771 µM) | 57000 | 0.1 | Active | 0.25 (≈ 0.154 µM) | 0.125 (≈ 0.0771 µM) | – | – | – | – | – | – | – | –
CCC[C@@H]1C[C@@H](C(=O)N[C@@H]([C@H]2O[C@H](SC)[C@H](O)[C@@H](O)[C@H]2O)[C@H](C)Cl)N(C)C1 [CLINDAMYCIN] | 0.125 (≈ 0.294 µM) | 0.125 | 0.125 (≈ 0.294 µM) | 0.125 (≈ 0.294 µM) | 4000 | 0.1 | Active | 1 (≈ 2.35 µM) | 1 (≈ 2.35 µM) | 2 | – | – | – | – | – | – | –
CC(=O)O[C@H]1C[C@@]2(C)[C@@H](C[C@@H](O)[C@H]3[C@@]4(C)CC[C@@H](O)[C@@H](C)[C@@H]4CC[C@@]32C)/C1=C(\CCC=C(C)C)C(=O)O [FUSIDIC ACID] | 0.03 (≈ 0.0581 µM) | 0.03 | 0.06 (≈ 0.116 µM) | 0.125 (≈ 0.242 µM) | 30000 | 0.05 | Active | 0.03 (≈ 0.0581 µM) | 0.125 (≈ 0.242 µM) | 1 | Active | Active | – | – | – | – | –
CC(=O)NC[C@H]1CN(c2ccc(N3CCOCC3)c(F)c2)C(=O)O1 [LINEZOLID] | – | – | – | – | 16000 | 0.31 | Active | – | – | 1 | – | – | – | – | – | – | –
COc1c(N2C[C@@H]3CCCN[C@@H]3C2)c(F)cc2c(=O)c(C(=O)O)cn(C3CC3)c12 [MOXIFLOXACIN] | 0.125 (≈ 0.311 µM) | 0.125 | 0.125 (≈ 0.311 µM) | 0.25 (≈ 0.623 µM) | 4000 | – | Active | 2 (≈ 4.98 µM) | 2 (≈ 4.98 µM) | – | – | – | 1 | 1 | – | – | –
CN[C@H](CC(C)C)C(=O)N[C@H]1C(=O)N[C@@H](CC(N)=O)C(=O)N[C@H]2C(=O)N[C@H]3C(=O)N[C@H](C(=O)N[C@H](C(=O)O)c4cc(O)cc(O)c4-c4cc3ccc4O)[C@H](O[C@H]3C[C@](C)(N)[C@@H](O)[C@H](C)O3)c3ccc(c(Cl)c3)Oc3cc2cc(c3O[C@@H]2O[C@H](CO)[C@@H](O)[C@H](O)[C@H]2O[C@H]2C[C@](C)(NCc3ccc(-c4ccc(Cl)cc4)cc3)[C@@H](O)[C@H](C)O2)Oc2ccc(cc2Cl)[C@H]1O [ORITAVANCIN] | 0.015 (≈ 0.00837 µM) | 0.015 | 0.015 (≈ 0.00837 µM) | 0.03 (≈ 0.0167 µM) | 25000 | 0.12 | Active | 0.125 (≈ 0.0697 µM) | 0.03 (≈ 0.0167 µM) | – | – | – | 1 | 1 | 2.5 | – | –
Cc1onc(-c2ccccc2)c1C(=O)N[C@@H]1C(=O)N2[C@@H]1SC(C)(C)[C@@H]2C(=O)O [OXACILLIN] | 0.125 (≈ 0.311 µM) | 0.25 | 0.25 (≈ 0.623 µM) | 0.5 (≈ 1.25 µM) | 64000 | 0.07 | Active | 0.015 (≈ 0.0374 µM) | 0.03 (≈ 0.0747 µM) | – | Active | Active | – | – | – | – | –
CO[C@H]1/C=C/O[C@@]2(C)Oc3c(C)c(O)c4c(O)c(c(/C=N/N5CCN(C)CC5)c(O)c4c3C2=O)NC(=O)/C(C)=C\C=C\[C@H](C)[C@H](O)[C@@H](C)[C@@H](O)[C@@H](C)[C@H](OC(C)=O)[C@@H]1C [RIFAMPIN] | 0.0005 (≈ 0.000608 µM) | 0.002 | 0.0005 (≈ 0.000608 µM) | 0.002 (≈ 0.00243 µM) | 18000 | 0.15 | Active | 0.0005 (≈ 0.000608 µM) | 0.0002 (≈ 0.000243 µM) | – | – | – | 1 | 2 | – | – | –
CCCCCCCCCCNCCN[C@@]1(C)C[C@H](O[C@H]2[C@H](Oc3c4cc5cc3Oc3ccc(cc3Cl)[C@@H](O)[C@@H](NC(=O)[C@@H](CC(C)C)NC)C(=O)N[C@@H](CC(N)=O)C(=O)N[C@H]5C(=O)N[C@H]3C(=O)N[C@H](C(=O)N[C@H](C(=O)O)c5cc(O)c(CNCP(=O)(O)O)c(O)c5-c5cc3ccc5O)[C@H](O)c3ccc(c(Cl)c3)O4)O[C@H](CO)[C@@H](O)[C@@H]2O)O[C@@H](C)[C@H]1O [TELAVANCIN] | 0.125 (≈ 0.0712 µM) | 0.125 | 0.125 (≈ 0.0712 µM) | 0.125 (≈ 0.0712 µM) | 90000 | 0.07 | Active | 0.125 (≈ 0.0712 µM) | 0.125 (≈ 0.0712 µM) | – | – | – | – | – | – | – | –
CN(C)c1cc(NC(=O)CNC(C)(C)C)c(O)c2c1C[C@H]1C[C@H]3[C@H](N(C)C)C(O)=C(C(N)=O)C(=O)[C@@]3(O)C(O)=C1C2=O [TIGECYCLINE] | 0.125 (≈ 0.213 µM) | 0.125 | 0.125 (≈ 0.213 µM) | 0.125 (≈ 0.213 µM) | 1000 | 0.2 | Active | 0.125 (≈ 0.213 µM) | 0.125 (≈ 0.213 µM) | 1 | – | – | – | – | – | – | –
CN[C@H](CC(C)C)C(=O)N[C@H]1C(=O)N[C@@H](CC(N)=O)C(=O)N[C@H]2C(=O)N[C@H]3C(=O)N[C@H](C(=O)N[C@H](C(=O)O)c4cc(O)cc(O)c4-c4cc3ccc4O)[C@H](O)c3ccc(c(Cl)c3)Oc3cc2cc(c3O[C@@H]2O[C@H](CO)[C@@H](O)[C@H](O)[C@H]2O[C@H]2C[C@](C)(N)[C@H](O)[C@H](C)O2)Oc2ccc(cc2Cl)[C@H]1O [VANCOMYCIN] | – | – | – | – | 50000 | 0.5 | Active | – | – | – | Active | Active | – | – | – | – | –
GENTAMICIN [listing 1 of 2 here] | – | – | – | – | – | – | – | – | – | – | – | – | – | – | – | 18 | 100
GENTAMICIN [listing 2 of 2 here] | 0.125 | 0.125 | – | – | – | – | Active | 4 | 8 | – | – | – | – | – | – | – | –
